Measurements from article PMC5591795 (Clinical Pharmacokinetics, 2017).
Where two headings read alike, the source gives them in different places. Numbered stars: 1 amine (or outer) side, 2 acyl side, 3 side chain; on linkers, the order of the positions; unused ones are H or OH. Bridge positions count the residues as written; N and C are the ends. Square brackets hold non-standard residues; d marks the D form. Peptide text beside a SMILES is read from it. * marks the point of attachment. hTyr(3S-OH,4S-OH,3'-OSO3H) = N[C@H](C(=O)O)[C@H](O)[C@@H](O)c1ccc(O)c(OS(=O)(=O)O)c1; Orn(4R-OH,5R-OH) = O=C([C@H](C[C@@H](O)[C@@H](O)N[*:3])N[*:1])[*:2]; Pro(3S-OH,4S-Me) = C[C@H]1CN[C@H](C(=O)O)[C@H]1O; X1 = CCCCCOc1ccc(-c2cc(-c3ccc(C(=O)*)cc3)no2)cc1; Gln(3R-OH) = NC(=O)C[C@@H](O)[C@H](N)C(=O)O; Hyp = O=C(O)[C@@H]1C[C@@H](O)CN1

Legend:
[1] = cited from earlier work
[2] = statement without reference; cited from earlier work
[3] = cited from earlier work; remark: listed apart in the source
[4] = cited from earlier work; remark: listed apart in the source
[5] = Population pharmacokinetic model of micafungin in ICU patients; assay type: in vivo; conditions: human, plasma, iv, 100 mg
Summary of the method: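 ICU adults (n = 20; suspected or proven fungal infection) received 100 mg QD IV over ~1 h. Plasma was sampled on day 3 (±1) pre-dose and 0.5–24 h post start infusion, on day 7 (±1) in six samples to 24 h, and as daily troughs. Drug was measured by UPLC-fluorescence. The model was fitted by FOCE with interaction, with IOV on CL and V and albumin, CVVH and SOFA tested as covariates.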

Anidulafungin
V in critically ill patients compared with healthy volunteers [1]: equal

CCCCCOc1ccc(-c2cc(-c3ccc(C(=O)N[C@H]4C[C@@H](O)[C@@H](O)NC(=O)[C@@H]5[C@@H](O)[C@@H](C)CN5C(=O)[C@H]([C@H](O)CC(N)=O)NC(=O)[C@H]([C@H](O)[C@@H](O)c5ccc(O)c(OS(=O)(=O)O)c5)NC(=O)[C@@H]5C[C@@H](O)CN5C(=O)[C@H]([C@@H](C)O)NC4=O)cc3)no2)cc1 [micafungin] (X1-[Orn(4R-OH,5R-OH)]T[Hyp][hTyr(3S-OH,4S-OH,3'-OSO3H)][Gln(3R-OH)][Pro(3S-OH,4S-Me)]; lactam 1-C)
protein binding [2]: highly protein bound
metabolism [1]: only a small fraction is metabolised
CL ([1]; healthy volunteers): 0.55 L/h
V (V 1 and V 2 together) ([1]; healthy volunteers): 13.9 L
solubility in water [3]: freely soluble in water
tolerability ([4]; doses of 8 mg/kg): well tolerated
tolerability ([4]; therapy with 150–200 mg QD): well tolerated
Vd [5]: 21.2 L

caspofungin
CL and V in critically ill patients compared with healthy volunteers [1]: identical
